The source of these data is ChEMBL document CHEMBL1158412, “Novel pyridopyrimidine derivatives as inhibitors of stable toxin a (STa) induced cGMP synthesis” (Bioorg Med Chem Lett, 2009).

Usually IC50 stands for the concentration at which inhibition is half-maximal. A word on the inhibition: it is the change of the read-out against control, counted positive when it falls.

Tested on in one experiment: not listed separately
Kind of experiment: Inhibition of Escherichia coli heat stable toxin A-stimulated cGMP accumulation in human T84 cells pretreated 10 mins before 1 nM toxin challenge measured after 10 mins of induction by ELISA. It counts as cell-based. On the technique in general: An ELISA detects its analyte on a solid surface through an enzyme-linked reagent.
With `Cn1c2c(c(=O)n(C)c1=O)C(c1cccc(Br)c1)C1=C(N2)c2ccccc2C1=O` (centres undefined), the half-inhibitory concentration (IC50) was 9.6 µM.
Take `Cn1c2c(c(=O)n(C)c1=O)C(c1cc(F)cc(C(F)(F)F)c1)C1=C(N2)c2ccccc2C1=O` (centres undefined): the IC50 came to 3.4 µM.
Regarding `Cn1c2c(c(=O)n(C)c1=O)C(c1cc(C(F)(F)F)cc(C(F)(F)F)c1)C1=C(N2)c2ccccc2C1=O` (centres undefined), the IC50 was 2.5 µM.

A further experiment has as its system T84. Kind of experiment: Inhibition of Escherichia coli heat stable toxin A-stimulated cGMP accumulation in human T84 cells at 50 uM pretreated 10 mins before 250 nM toxin challenge measured after 10 mins of induction by ELISA. It is filed as cell-based. In a few lines:
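T84 cells preincubated 10 min with test compound, then left unstimulated (basal) or stimulated with 250 nM STa for 10 min; cGMP extracted and quantified by ELISA. Each plate included a vehicle control, and percent inhibition was calculated per plate.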
Take `Cn1c2c(c(=O)n(C)c1=O)C(c1cccc(C(F)(F)F)c1F)C1=C(N2)c2ccccc2C1=O` (centres undefined): the inhibition was 80%.
In the case of `CC1=C(C(=O)Nc2ccccc2)C(c2cc(C(F)(F)F)cc(C(F)(F)F)c2)c2c(n(C)c(=O)n(C)c2=O)N1` (centres undefined), the inhibition is 22%.
For `Cn1c2c(c(=O)n(C)c1=O)C(c1cccc(Br)c1)C1=C(CC(c3ccco3)CC1=O)N2` (centres undefined), the inhibition was 2%.
Same read-out and setting: in the case of `Cn1c2c(c(=O)n(C)c1=O)C(c1cccc(F)c1)C1=C(N2)c2ccccc2C1=O` (centres undefined) it was 63%; in that of `Cn1c2c(c(=O)n(C)c1=O)C(c1cccc(Br)c1)C1=C(CCC1=O)N2` (centres undefined), 56%.
Regarding `O=C1C2=C(Nc3[nH]c(=O)[nH]c(=O)c3C2c2cc(C(F)(F)F)cc(C(F)(F)F)c2)c2ccccc21` (centres undefined), the inhibition amounted to 56%.
Still for that read-out and setting: in the case of `O=C1C2=C(Nc3[nH]nc(-c4ccsc4)c3C2c2cc(C(F)(F)F)cc(C(F)(F)F)c2)c2ccccc21` (centres undefined) it was -2%.
`COc1cc(C2C3=C(Nc4c2c(=O)n(C)c(=O)n4C)c2ccccc2C3=O)ccc1O` (centres undefined): the inhibition came out at 29%.
Same read-out and setting: next, `Cn1c2c(c(=O)[nH]c1=O)C(c1cc(C(F)(F)F)cc(C(F)(F)F)c1)C1=C(N2)c2ccccc2C1=O` (centres undefined): 19%; `CC(C)C(=O)N1C2=C(C(=O)c3ccccc32)C(c2ccc(Cl)cc2)c2c1n(C)c(=O)n(C)c2=O` (centres undefined): 22%; `Cn1c2c(c(=O)n(C)c1=O)C(c1cccc(C#N)c1)C1=C(N2)c2ccccc2C1=O` (centres undefined): 23%.
As for `Cn1c2c(c(=O)n(C)c1=O)C(c1cccc(C(F)(F)F)c1)C1=C(N2)c2ccccc2C1=O` (centres undefined), the inhibition is 73%.
Turning to `CC1=C(C(N)=O)C(c2cc(C(F)(F)F)cc(C(F)(F)F)c2)c2c(n(C)c(=O)n(C)c2=O)N1` (centres undefined), the inhibition was 8%.
Turning to `Cn1c2c(c(=O)n(C)c1=O)C(c1ccc(O)c(O)c1)C1=C(N2)c2ccccc2C1=O` (centres undefined), the inhibition worked out at 26%.
Consider `Cn1c2c(c(=O)n(C)c1=O)C(c1ccc(F)c(F)c1F)C1=C(N2)c2ccccc2C1=O` (centres undefined), for which the inhibition was 62%.
Consider `Cn1c2c(c(=O)n(C)c1=O)C(c1ccc(F)c(F)c1F)C1=C(CC(c3ccco3)CC1=O)N2` (centres undefined), for which the inhibition is -3%.
For `Cn1c2c(c(=O)[nH]c1=O)C(c1cccc(Br)c1)C1=C(N2)c2ccccc2C1=O` (centres undefined), the inhibition worked out at 1%.
Still for that read-out and setting: in the case of `Cn1c2c(c(=O)[nH]c1=O)C(c1cc(F)cc(C(F)(F)F)c1)C1=C(N2)c2ccccc2C1=O` (centres undefined) it was -6%; in that of `Cn1c2c(c(=O)n(C)c1=O)C(c1ccccc1)C1=C(N2)c2ccccc2C1=O` (centres undefined), 7%; in that of `Cn1c2c(c(=O)n(C)c1=O)C(c1cccc(Br)c1)C1=C(N2)c2ccccc2C1=O` (centres undefined), 86%.
`Cn1c2c(c(=O)n(C)c1=O)C(c1cc(F)cc(F)c1F)C1=C(N2)c2ccccc2C1=O` (centres undefined): the inhibition was 42%.
With `CC1=C(C(=O)Nc2nccs2)C(c2cccc(Br)c2)c2c(n(C)c(=O)n(C)c2=O)N1` (centres undefined), the inhibition turned out to be 11%.
The same measure, in the same setting: in the case of `Cn1c2c(c(=O)n(C)c1=O)C(c1cc(F)cc(F)c1)C1=C(N2)c2ccccc2C1=O` (centres undefined) it was 63%; in that of `Cn1c2c(c(=O)n(C)c1=O)C(c1cc(F)cc(C(F)(F)F)c1)C1=C(N2)c2ccccc2C1=O` (centres undefined), 93%; in that of `Cn1c(=O)c2c(-c3cccc(Br)c3)c3c(nc2n(C)c1=O)-c1ccccc1C3=O`, 2%.
Still for that read-out and setting: in the case of `Cn1c2c(c(=O)n(C)c1=O)C(c1cc(C(F)(F)F)cc(C(F)(F)F)c1)C1=C(N2)c2ccccc2C1=O` (centres undefined) it was 93%.
